Hits are enriched below; roughly 2% of the tested compounds scored in any of these assays.
CAL PDZ FP-1 – inhibitors of human CAL PDZ peptide binding; 300,000 tested, 0.92% active; purified CAL PDZ, TMR-peptide fluorescence polarization, 1 h; inhibition, % at 24.9 µM;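 active means mean inhibition of at least 30% with at least half of replicates also reaching 30%; inconclusive means no clear call, values can overlap the other calls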
S100A4 MyoIIA – inhibitors of human S100A4 binding to myosin IIA peptide; P26447; S100A4/TAMRA-MyoIIA peptide fluorescence polarization; inhibition, % at 10.7 µM; 360,000 tested, 0.14% active; AID 652163;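 active means mean inhibition of at least 70% across replicates, with every replicate also reaching that level; inconclusive means mean inhibition reaches 70% but some replicates fall short; inactive means mean inhibition below 70%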
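Material: S100A4 monomer protein / Buffer or medium: 50 mM HEPES pH 7.2, 10 mM CaCl2, 100 mM KCl / Times: 5 min incubation before reading / Benchmarks: neutral control DMSO, positive control TFP / Reagent: labelled myosin peptide probe, 5 nM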
CDK5 p35 inh – inhibitors of human CDK5/p35 kinase | Q00535+Q15078 | Recombinant CDK5/p35, ADP-Glo luminescence, 60 min | inhibition, % at 10 µM | 330,000 tested, 0.01% active | AID 488839;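 active means highest replicate inhibition of at least 50% and at least 75% of replicates reaching 50%; inconclusive means only one of the two criteria met; inactive means both criteria failed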
Target sequence (Q00535 whole entry, looked up): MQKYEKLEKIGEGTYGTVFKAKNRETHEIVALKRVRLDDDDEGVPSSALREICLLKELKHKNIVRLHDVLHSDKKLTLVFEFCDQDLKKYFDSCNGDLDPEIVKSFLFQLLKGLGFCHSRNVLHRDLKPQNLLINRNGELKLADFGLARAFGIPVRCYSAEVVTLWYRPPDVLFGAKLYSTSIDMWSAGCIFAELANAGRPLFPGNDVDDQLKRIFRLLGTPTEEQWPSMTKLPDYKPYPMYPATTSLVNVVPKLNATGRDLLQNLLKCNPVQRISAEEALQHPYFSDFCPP
Target sequence (Q15078 whole entry, looked up): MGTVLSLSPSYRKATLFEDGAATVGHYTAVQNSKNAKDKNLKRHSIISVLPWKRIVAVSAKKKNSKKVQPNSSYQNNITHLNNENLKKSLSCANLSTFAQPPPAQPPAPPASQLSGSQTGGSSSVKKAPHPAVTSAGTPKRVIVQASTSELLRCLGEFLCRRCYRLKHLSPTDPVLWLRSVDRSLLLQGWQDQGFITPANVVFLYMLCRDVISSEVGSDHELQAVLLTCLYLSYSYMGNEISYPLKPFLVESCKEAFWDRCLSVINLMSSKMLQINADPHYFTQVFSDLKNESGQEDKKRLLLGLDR
Statin myotox sup – suppression of simvastatin myotoxicity | C2C12 myotubes + simvastatin, ATP luminescence, 48 h; scaled: DMSO 0, geranylgeraniol control 100 | rescue of ATP level, % at 7.49 µM | 330,000 tested, 0.78% active;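 active means mean ATP rescue above about 67%, or every replicate alone reaching that limit, limit read from the data, passing the limit was not always enough; inconclusive means no clear call, values can overlap the other calls; inactive means mean under the limit and some replicate under it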;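 further: myotubes were challenged with 10 µM simvastatin during compound exposure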
dFosB act – activators of mouse delta FosB homodimer; activation, % at 25 µM; 340,000 tested, 0.99% active; AID 493131; P13346; purified delta FosB, TAMRA-CDK5 oligo fluorescence polarization; percent of positive-control signal above neutral wells;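 active means mean activation above about 17%, with every replicate also reaching it, limit read from the data, passing the limit was not always enough; inconclusive means only one of the two conditions met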
CAL PDZ FP-2 – inhibitors of human CAL PDZ peptide binding; 330,000 tested, 0.02% active; AID 504414; Q9HD26; purified CAL PDZ, TMR-peptide fluorescence polarization, 1 h; inhibition, % at 20 µM;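 active means highest replicate inhibition of at least 40%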
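material = purified tagged CAL PDZ domain construct (CerCALP) | compound dosing = 20 µM, one dose | times = 1 h at RT | measured by = fluorescence polarization from S- and P-plane intensities, G-factor corrected | read-out = inhibition from polarization loss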
Numbers stand for hits; - = inactive; ? = inconclusive; . = no result given.

SMILES | CAL PDZ FP-1 | S100A4 MyoIIA | CDK5 p35 inh | Statin myotox sup | dFosB act | CAL PDZ FP-2
CC[n+]1c(/C=C/C=C/c2ccc(N(C)C)cc2)sc2ccccc21 | . | - | - | . | 155 | -
Nc1c(C(=O)NCc2ccco2)c2nc3ccccc3nc2n1Cc1ccccc1 | - | . | - | . | - | -
NC(N)=Nc1ccc2[nH]c3c(c2c1)C[C@@]1(O)[C@H]2Cc4ccc(O)c5c4[C@@]1(CCN2CC1CC1)[C@H]3O5 | - | . | - | - | 41 | -
CC[n+]1c(-c2ccccc2)c2cc(N)ccc2c2ccc(N)cc21 | - | 130 | - | . | - | -
Cc1nc2sccc2c(=O)n1-c1ccccc1Cl | - | . | - | - | - | -
COC(=O)c1ccc(CN2CCSC2=N)cc1 | - | - | . | - | - | -
CN(C)c1ccc(/C=C/C=C/c2sc3ccccc3[n+]2C)cc1 | . | - | - | . | ? | -
CCc1ccc(-n2c(O)c(/C=N/N3CCCCC3c3cccnc3)c(=O)[nH]c2=O)cc1 (stereo not given) | - | - | - | . | - | -
CCn1c(O)c(C=Nc2ccc(N3CCOCC3)c(Br)c2)c(=O)n(CC)c1=S | . | . | - | - | 24 | -
CC(=O)O[C@@H]1CC[C@]2(C)C3CC[C@]4(C)C(=O)[C@H](O)CC4C3[C@@H](OC(C)=O)C[C@H]2C1 (stereo not given in full) | 78 | - | - | - | - | -
COc1cccc(CNCCc2ccc(F)cc2)c1 | 77 | - | - | - | - | -
COC(=O)C1=C(c2ccc(F)cc2OCc2ccccc2)C[C@@H]2CC[C@H]1N2C(=O)NCc1ccc(OC)cc1 | - | - | - | 84 | - | -
COC(=O)C1=C(c2ccc(F)cc2OCc2ccccc2)C[C@@H]2CC[C@H]1N2C(=O)NCc1ccc(Br)cc1 | - | - | - | 76 | - | -
CC1N(O)C2CCCCCC2N1O (stereo not given) | - | . | - | - | - | -
CSc1nc2ccccc2c(=O)n1-c1cccnc1 | 79 | - | - | . | - | -
O=C(c1ccc2c(c1)OCO2)C1CCCN(CC2CCCCC2)C1 (stereo not given) | 78 | - | - | . | - | -
O=c1c2ccccc2nc(-c2ccco2)n1-c1ccccn1 | - | . | - | 120 | - | -
CC1C(c2cccs2)=[N+]([O-])C(C)(C(=O)c2cccs2)N1O (stereo not given) | - | . | - | . | - | -
Cc1cc(C)cc(-n2c(C)cc(/C=C3\C(=O)NC(=O)N(C)C3=O)c2C)c1 | - | - | - | . | - | -
O=c1[nH]c(=S)n(-c2ccccc2)c(O)c1/C=N/N1CCCCC1c1cccnc1 (stereo not given) | - | - | - | - | 39 | -
COc1ccc(Cn2c(N)c(C(=O)NCc3ccco3)c3nc4ccccc4nc32)cc1 | - | . | - | 74 | - | -
C[C@@H]1C[C@@H]([C@H](O)CC2CC(=O)NC(=O)C2)C(=O)[C@@H](C)C1 | - | - | - | 173 | - | -
COC(=O)C1=C(c2ccc(F)cc2OCc2ccccc2)C[C@@H]2CC[C@H]1N2C(=O)NCc1ccc(N(C)C)cc1 | - | - | - | - | - | -
CC(=O)OC1(C)CC(C)C(=O)C(C(O)CC2CC(=O)NC(=O)C2)C1 (stereo not given) | - | - | - | 83 | - | -
CC(=O)NCCc1c[nH]c2ccccc12 | - | - | - | - | - | -
N#CCCn1cc(C(=O)NCc2ccccc2)c(-c2ccccc2)n1 | - | - | - | . | - | -
C[C@H](CO)N1C[C@H](C)[C@H](CN(C)C(=O)Oc2ccc3ccccc3c2)OCc2cn(nn2)CCCC1=O | . | - | . | - | . | .
COC(=O)C1=C(c2ccc(OC(F)(F)F)cc2)C[C@@H]2CC[C@H]1N2C(=O)NCCOc1ccc(OC)cc1 | - | - | - | 128 | - | -
CC(=O)O[C@H]1CC[C@]2(C)C3CC[C@@]4(C)C(C[C@@H](O)[C@@H]4O)C3[C@@H](OC(C)=O)C[C@H]2C1 (stereo not given in full) | . | - | . | - | . | .
N#CCCn1cc(C(=O)NCc2ccccc2)c(-c2ccc3c(c2)OCCO3)n1 | 47 | - | - | - | - | -

Screening results from PubChem BioAssay.
